Assay [1] concerns BL-21. As to the kind of experiment: (§1) Inhibition of His-tagged Escherichia coli DnaG primase expressed in Escherichia coli BL-21 cells assessed as inhibition of RNA synthesis complementary to ssDNA using rNTPs measured after 5 mins by microplate spectrofluorometer analysis.
Assay [2] has as its system MDA-MB-231. As to the kind of experiment: Cytotoxicity against human MDA231 cells assessed as inhibition of cell proliferation after 72 hrs by […]. It is filed as functional, cell-based. The gist of the method:
(§2)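 Cells were grown in D-MEM with 10% fetal calf serum plus penicillin, streptomycin and fungizone, then plated in 96-well plates. After 24 h growth they were treated from 100 μM to 10 nM, with compounds in DMSO (final DMSO 1% to 3%). MTS reagent was added at 72 h and absorbance read at 490 nm versus untreated cells. IC50 came from separate duplicate experiments.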

Assay [3] deals with KB. As to the kind of experiment: Cytotoxicity against human KB cells assessed as inhibition of cell proliferation after 72 hrs by […] assay. Format: functional, cell-based. In short, it runs like this: as §2
In assay [4] the test system is MCF7. As to the kind of experiment: Cytotoxicity against human MCF7 cells assessed as inhibition of cell proliferation after 72 hrs by […]. It is filed as functional, cell-based. The gist of the method: as §2
Assay [5] relates to HT-29. As to the kind of experiment: Cytotoxicity against human HT-29 cells assessed as inhibition of cell proliferation after 72 hrs by […]. Format: functional, cell-based. In short, it runs like this:
as §2

Assay [6] relates to HCT-116. As to the kind of experiment: Cytotoxicity against human HCT116 cells assessed as inhibition of cell proliferation after 72 hrs by […]. It is filed as functional, cell-based. The settings on record: for pIC50: HCT-116, 72 h. In short, it runs like this: as §2
In assay [7] the test system is Escherichia coli. As to the kind of experiment: Antibacterial activity against Escherichia coli ATCC 25922 by disk inhibition zone method. Format: functional, organism-based. The gist of the method:
(§3)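 Disk inhibition zone method against the three strains. Reference antibiotics were gentamicin at 10 μg and chloramphenicol at 30 μg. Inhibition zones were compared with these disks.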

Assay [8] deals with Micrococcus luteus. As to the kind of experiment: Antibacterial activity against Micrococcus luteus ATCC 10240 by disk inhibition zone method. Format: functional, organism-based. The gist of the method:
as §3

Assay [9] concerns Bacillus subtilis. As to the kind of experiment: Antibacterial activity against Bacillus subtilis ATCC 6633 by disk inhibition zone method. Format: functional, organism-based. The gist of the method: as §3
Assay [10] is described as follows: as §1.

Data on four molecules can be found in ChEMBL document CHEMBL2331346, “Isolation and characterization of unusual hydrazides from Streptomyces sp. impact of the cultivation support and extraction procedure” (J Nat Prod, 2013).

pIC50: −log10 of the molar value. Active and inactive are the calls of the source. The calls are words filed in the database; no cut-off is given here.

In the case of `CCCC/C=C/N(NC(C)=O)C(=O)CO`, the inhibition result in assay [1], in [2], in assay [3], in assay [4], in assay [5] and in assay [6] was “inactive” in each case. The outcome in assay [7], in assay [8] and in assay [9] was inactive.
As for `CCCC[C@H]1ON(C(=O)CCC2=CCOC2=O)N=C(C)O[C@H]1O` (mixture of isomers), the inhibition entry in assay [1], in assay [2], in assay [3], in assay [4], in assay [5] and in assay [6] was “inactive” throughout. Moreover, the result in assay [7], in [8] and in [9] was inactive.
Take `CC(=O)O[C@@]12CO[C@@H]1C[C@H](O)[C@@]1(C)C(=O)[C@H](O)C3=C(C)[C@@H](OC(=O)[C@H](O)[C@@H](NC(=O)OC(C)(C)C)c4ccccc4)C[C@@](O)([C@@H](OC(=O)c4ccccc4)[C@H]21)C3(C)C` [DOCETAXEL]: the negative logarithm of the IC50 (pIC50) is 9.60 in assay [3] and 7.30 in [6].
Consider `CCCC/C=C\N(NC(C)=O)C(=O)C(CO)/N=[N+](\[O-])CCCCCC` (configuration not stated) [GERALCIN C], for which the pIC50 was 3.15 in assay [10], 6.10 in assay [3] and 6.10 in assay [6]. Also, the inhibition entry in assay [1] was “Dose-dependent effect”. Also, the outcome in assay [7], in assay [8] and in assay [9] was inactive.
